ChEMBL document CHEMBL4052671, “Design, synthesis, and evaluation of DNA topoisomerase II-targeted nucleosides” (Bioorg Med Chem, 2017)
Calls of active or inactive are those of the source. The rule behind the calls is not given here.

Columns and labels:
[1] = target: T1, DNA topoisomerase 2-alpha (Homo sapiens, UniProt P11388); test: Inhibition of recombinant human DNA topoisomerase-2alpha assessed as decrease in relaxation of supercoiled pBR322 DNA after 30 mins by ethidium bromide staining based agarose gel electrophoresis
T1 sequence (P11388 whole entry): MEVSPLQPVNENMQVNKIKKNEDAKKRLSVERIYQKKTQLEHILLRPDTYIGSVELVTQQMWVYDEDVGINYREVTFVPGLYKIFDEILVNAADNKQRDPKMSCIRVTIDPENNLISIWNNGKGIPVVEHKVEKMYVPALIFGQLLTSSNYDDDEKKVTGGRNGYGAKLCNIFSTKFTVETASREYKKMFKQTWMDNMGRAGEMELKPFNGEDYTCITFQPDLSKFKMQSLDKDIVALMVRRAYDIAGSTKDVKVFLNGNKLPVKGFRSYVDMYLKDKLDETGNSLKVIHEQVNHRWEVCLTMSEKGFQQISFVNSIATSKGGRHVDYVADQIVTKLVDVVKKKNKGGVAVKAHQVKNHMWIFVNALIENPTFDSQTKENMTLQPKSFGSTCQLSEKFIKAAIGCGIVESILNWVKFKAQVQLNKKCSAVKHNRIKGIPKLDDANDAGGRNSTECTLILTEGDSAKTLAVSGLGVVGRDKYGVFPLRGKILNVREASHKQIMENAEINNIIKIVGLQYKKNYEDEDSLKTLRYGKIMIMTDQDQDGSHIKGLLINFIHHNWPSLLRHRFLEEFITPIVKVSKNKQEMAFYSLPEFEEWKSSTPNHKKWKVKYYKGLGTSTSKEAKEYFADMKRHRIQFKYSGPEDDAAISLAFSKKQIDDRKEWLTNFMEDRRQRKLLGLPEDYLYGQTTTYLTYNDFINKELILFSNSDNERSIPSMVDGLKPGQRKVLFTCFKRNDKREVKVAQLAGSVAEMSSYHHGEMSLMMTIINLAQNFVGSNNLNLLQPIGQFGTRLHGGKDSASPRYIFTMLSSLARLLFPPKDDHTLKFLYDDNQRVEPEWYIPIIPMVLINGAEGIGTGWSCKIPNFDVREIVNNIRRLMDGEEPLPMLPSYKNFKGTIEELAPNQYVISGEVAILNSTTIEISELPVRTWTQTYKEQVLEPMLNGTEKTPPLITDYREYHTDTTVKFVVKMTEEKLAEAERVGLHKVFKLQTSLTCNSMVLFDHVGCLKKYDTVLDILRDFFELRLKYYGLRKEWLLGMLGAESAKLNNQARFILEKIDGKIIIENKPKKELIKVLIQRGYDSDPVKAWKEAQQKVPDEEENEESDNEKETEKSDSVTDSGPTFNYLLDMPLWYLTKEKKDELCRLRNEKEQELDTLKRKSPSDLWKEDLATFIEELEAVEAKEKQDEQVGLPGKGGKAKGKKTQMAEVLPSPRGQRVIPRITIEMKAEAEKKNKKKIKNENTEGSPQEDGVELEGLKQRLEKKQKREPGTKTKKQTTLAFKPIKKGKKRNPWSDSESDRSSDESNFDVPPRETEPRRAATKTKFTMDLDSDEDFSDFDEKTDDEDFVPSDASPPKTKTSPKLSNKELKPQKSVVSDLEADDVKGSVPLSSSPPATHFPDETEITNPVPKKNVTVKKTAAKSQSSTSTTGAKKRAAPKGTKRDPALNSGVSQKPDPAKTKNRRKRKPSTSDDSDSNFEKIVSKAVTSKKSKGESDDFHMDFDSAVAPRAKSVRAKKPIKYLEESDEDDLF

[2] = target: T1, DNA topoisomerase 2-alpha; test: Inhibition of recombinant human DNA topoisomerase-2alpha assessed as decrease in relaxation of supercoiled pBR322 DNA at 200 uM after 30 mins by ethidium bromide staining based agarose gel electrophoresis relative to control
Procedure, shortened: (§1)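 Topo II relaxation of supercoiled pBR322 (198 ng) with 1 U enzyme, 50 mM Tris-HCl pH 8, 120 mM KCl, 10 mM MgCl2, 0.5 mM ATP, 0.5 mM DTT, drug in <10% DMSO; 37 °C for 30 min; products run on 1% agarose in TAE, ethidium-stained, scanned; supercoiled DNA area quantified.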

[3] = target: T1, DNA topoisomerase 2-alpha; test: Inhibition of recombinant human DNA topoisomerase-2alpha assessed as decrease in relaxation of supercoiled pBR322 DNA at […] after 30 mins by ethidium bromide staining based agarose gel electrophoresis relative to control; procedure, shortened: as §1

Compound	IC50 [1] [µM]	inhibition [2]	inhibition [3] [%]
COc1ccc(C[C@H]2C[C@H](n3cc(C)c(=O)[nH]c3=O)O[C@@H]2CO)cc1OC	> 200	inactive	23.7
COc1ccc(C2([C@H]3C[C@H](n4cc(C)c(=O)[nH]c4=O)O[C@@H]3CO)SCCCS2)cc1OC	64.5		
Cc1cn([C@H]2C[C@H](CC3=CC(=O)C(=O)C=C3)[C@@H](CO[Si](C)(C)C(C)(C)C)O2)c(=O)[nH]c1=O	2.43		
Cc1cn([C@H]2C[C@H](Cc3ccc(O)c(O)c3)[C@@H](CO[Si](C)(C)C(C)(C)C)O2)c(=O)[nH]c1=O	35.2		

Continued, values first:

IC50 [1] [µM]	inhibition [2]	inhibition [3] [%]	Compound
137			COc1ccc(C[C@H]2CC(=O)O[C@@H]2CO[Si](C)(C)C(C)(C)C)cc1OC
> 200		19.8	COc1ccc(C2([C@H]3CC(=O)O[C@@H]3CO)SCCCS2)cc1OC
55.7			COc1ccc(C2([C@H]3CC(=O)O[C@@H]3CO[Si](C)(C)C(C)(C)C)SCCCS2)cc1OC
